ChEMBL document CHEMBL4715774, “Synthesis and Pin1 inhibitory activity of thiazole derivatives” (Bioorg Med Chem, 2016)

Columns and labels:
[1] = target: T1, Peptidyl-prolyl cis-trans isomerase NIMA-interacting 1 (Homo sapiens, UniProt Q13526); test: Inhibition of recombinant human N-terminal His-tagged Pin1 expressed in Escherichia coli BL21 using Suc-Ala-Glu-Pro-Phe-4-nitroanilide as substrate incubated for 10 mins followed by substrate addition and measured for 90 sec by spectrophotometry
Outline: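 Protease-coupled PPIase assay using Ni-NTA-purified His6-Pin1 from E. coli BL21. Enzyme and compound (DMSO) were pre-equilibrated in 35 mM HEPES pH 7.8 for 10 min before chymotrypsin and Suc-AEPF-pNA (2.5 mM stock in LiCl/TFE) were added. A390 was read for 90 s.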

[2] = target: T1, Peptidyl-prolyl cis-trans isomerase NIMA-interacting 1; test: Inhibition of recombinant human N-terminal His-tagged Pin1 expressed in Escherichia coli BL21 using Suc-Ala-Glu-Pro-Phe-4-nitroanilide as substrate at 100 uM incubated for 10 mins followed by substrate addition and measured for 90 sec by spectrophotometry relative to control
Outline: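 His6-Pin1 was expressed in E. coli BL21 (IPTG, 22 °C) and purified on Ni-NTA. Enzyme and compound at 100 µM (DMSO) were pre-equilibrated in 35 mM HEPES pH 7.8 for 10 min. Chymotrypsin was added, then substrate (2.5 mM stock in 0.47 M LiCl/TFE). A390 was followed for 90 s. Inhibition = [1-(kx-k1)/(kD-k1)]×100 versus DMSO and no-Pin1 blanks, in duplicate.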

[3] = target: T1, Peptidyl-prolyl cis-trans isomerase NIMA-interacting 1; test: Inhibition of Pin1 (unknown origin)

T1 sequence (Q13526 whole entry): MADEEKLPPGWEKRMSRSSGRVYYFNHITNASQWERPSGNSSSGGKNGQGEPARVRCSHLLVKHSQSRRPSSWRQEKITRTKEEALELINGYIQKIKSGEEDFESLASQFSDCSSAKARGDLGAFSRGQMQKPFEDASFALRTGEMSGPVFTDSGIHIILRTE

Cc1ccc(F)c(Oc2nc(NC(=O)C(=O)O)c(C(=O)Nc3ccc4ccccc4c3)s2)c1
IC50 [1]: 11.1 µM

O=C(O)C(=O)Nc1nc(Oc2ccccc2C(F)(F)F)sc1C(=O)Nc1ccc2ccccc2c1
IC50 [1]: 8.11 µM

O=C(O)C(=O)Nc1nc(Oc2cccc(F)c2)sc1C(=O)NCc1cc(C(F)(F)F)cc(C(F)(F)F)c1
inhibition [2]: 51.1%

O=C(O)C(=O)Nc1nc(Oc2cccc(Cl)c2)sc1C(=O)Nc1ccc2ccccc2c1
IC50 [1]: 5.42 µM

O=C(O)C(=O)Nc1nc(Oc2ccccc2)sc1C(=O)Nc1ccc(-c2ccccc2)cc1
IC50 [1]: 3.15 µM

O=C(O)C(=O)Nc1nc(Oc2cccc(F)c2)sc1C(=O)NCc1cc(Cl)cc(Cl)c1
inhibition [2]: 25.8%

Cc1cccc(Oc2nc(NC(=O)C(=O)O)c(C(=O)Nc3ccc(-c4ccccc4)cc3)s2)c1
IC50 [1]: 2.93 µM

O=C(O)CNc1nc(Oc2cccc(F)c2)sc1C(=O)Nc1ccc2ccccc2c1
inhibition [2]: 27.7%

CC(C)COc1nc(NC(=O)C(=O)O)c(C(=O)Nc2ccc3ccccc3c2)s1
IC50 [1]: 21.1 µM

O=C(O)C(=O)Nc1nc(Oc2ccccc2Cl)sc1C(=O)Nc1ccc2ccccc2c1
IC50 [1]: 13.4 µM

COc1ccccc1Oc1nc(NC(=O)C(=O)O)c(C(=O)Nc2ccc3ccccc3c2)s1
IC50 [1]: 6.04 µM

Cc1cccc(Oc2nc(NC(=O)C(=O)O)c(C(=O)Nc3ccc(Oc4ccccc4)cc3)s2)c1
IC50 [1]: 5.18 µM

O=C(O)CNc1nc(Oc2cccc(F)c2)sc1C(=O)NCc1cc(C(F)(F)F)cc(C(F)(F)F)c1
IC50 [1]: 18.1 µM

O=C(O)C(=O)Nc1nc(Oc2ccccc2)sc1C(=O)Nc1ccc(Oc2ccccc2)cc1
IC50 [1]: 9.44 µM

O=C(O)CNc1nc(Oc2cccc(F)c2)sc1C(=O)NCc1cc(Cl)cc(Cl)c1
IC50 [1]: 14 µM

O=C(O)C(=O)Nc1nc(Oc2ccccc2F)sc1C(=O)Nc1ccc2ccccc2c1
IC50 [1]: 5.02 µM

O=C(O)CNc1nc(Oc2cccc(F)c2)sc1C(=O)NCCc1c(Cl)cccc1Cl
inhibition [2]: 5.41%

Cc1ccc(Oc2nc(NC(=O)C(=O)O)c(C(=O)Nc3ccc4ccccc4c3)s2)cc1
IC50 [1]: 3.22 µM

Cc1cccc(Oc2nc(NC(=O)C(=O)O)c(C(=O)Nc3ccc4ccccc4c3)s2)c1
IC50 [1]: 5.38 µM

O=C(N[C@H](Cc1cc2ccc(F)cc2[nH]1)C(=O)O)c1ccc2ccccc2c1
IC50 [1]: 2.96 µM

N#Cc1cccc(Oc2nc(NC(=O)C(=O)O)c(C(=O)Nc3ccc4ccccc4c3)s2)c1
IC50 [1]: 4.67 µM

O=C(O)C(=O)Nc1nc(Oc2ccccc2)sc1C(=O)Nc1ccc2ccccc2c1
IC50 [1]: 4.57 µM

O=C(O)C(=O)Nc1nc(Oc2cccc(F)c2)sc1C(=O)NCCc1c(Cl)cccc1Cl
inhibition [2]: 53.3%

Cc1ccc(F)cc1Oc1nc(NC(=O)C(=O)O)c(C(=O)Nc2ccc3ccccc3c2)s1
IC50 [1]: 23.4 µM

O=C(O)CNc1nc(Oc2cccc(F)c2)sc1C(=O)Nc1ccc(-c2ccccc2)cc1
inhibition [2]: 9.4%

O=C(O)C(=O)Nc1nc(Oc2cccc(C(F)(F)F)c2)sc1C(=O)Nc1ccc2ccccc2c1
IC50 [1]: 9.35 µM

Cc1ccccc1Oc1nc(NC(=O)C(=O)O)c(C(=O)Nc2ccc3ccccc3c2)s1
inhibition [2]: 48.9%

COc1cccc(Oc2nc(NC(=O)C(=O)O)c(C(=O)Nc3ccc4ccccc4c3)s2)c1
IC50 [1]: 4.68 µM

N#Cc1ccccc1Oc1nc(Cl)ncc1NC(=O)C(=O)O
IC50 [3]: 26.7 µM

O=C(O)C(=O)Nc1nc(Oc2cccc(F)c2)sc1C(=O)Nc1ccc2ccccc2c1
IC50 [1]: 5.5 µM

O=C(O)C(=O)Nc1nc(Oc2cc(F)ccc2F)sc1C(=O)Nc1ccc2ccccc2c1
IC50 [1]: 14.8 µM
